The record followed here is ChEMBL document CHEMBL4052671, “Design, synthesis, and evaluation of DNA topoisomerase II-targeted nucleosides” (Bioorg Med Chem, 2017).

Activity calls are given as the source filed them. The calls are words filed in the database; no cut-off is given here.

The target of experiment [1] is T1, DNA topoisomerase 2-alpha (Homo sapiens, UniProt P11388). Nature of the experiment: Inhibition of recombinant human DNA topoisomerase-2alpha assessed as decrease in relaxation of supercoiled pBR322 DNA at […] after 30 mins by ethidium bromide staining based agarose gel electrophoresis relative to control. The method, boiled down:
(§1)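 Topo II relaxation of supercoiled pBR322 (198 ng) with 1 U enzyme, 50 mM Tris-HCl pH 8, 120 mM KCl, 10 mM MgCl2, 0.5 mM ATP, 0.5 mM DTT, drug in <10% DMSO; 37 °C for 30 min; products run on 1% agarose in TAE, ethidium-stained, scanned; supercoiled DNA area quantified.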

Experiment [2] concerns the target T1, DNA topoisomerase 2-alpha. In words: Inhibition of recombinant human DNA topoisomerase-2alpha assessed as decrease in relaxation of supercoiled pBR322 DNA after 30 mins by ethidium bromide staining based agarose gel electrophoresis.
A short description of experiment [3]: Growth inhibition of human HBC4 cells incubated for 48 hrs by sulforhodamine B assay. Format: functional. The settings on record: HBC4, 48 h.
The nature of experiment [4]: Growth inhibition of human BSY1 cells incubated for 48 hrs by sulforhodamine B assay. The settings on record: BSY-1, 48 h. Format: functional.
The nature of experiment [5]: Growth inhibition of human HBC5 cells incubated for 48 hrs by sulforhodamine B assay. Type of experiment: functional. The settings on record: HBC5, 48 h.
In experiment [6] the test system is MCF7. Nature of the experiment: Growth inhibition of human MCF7 cells incubated for 48 hrs by sulforhodamine B assay. Type of experiment: functional. As to conditions: MCF7, 48 h.
The nature of experiment [7]: Growth inhibition of human […] incubated for 48 hrs by sulforhodamine B assay. Type of experiment: functional.
Experiment [8] deals with U-251. In words: Growth inhibition of human U251 cells incubated for 48 hrs by sulforhodamine B assay. As to conditions: U-251, 48 h. Format: functional.
Experiment [9] deals with SF-268. In words: Growth inhibition of human SF268 cells incubated for 48 hrs by sulforhodamine B assay. Type of experiment: functional. As to conditions: SF-268, 48 h.
Experiment [10] has as its system SF-295. In words: Growth inhibition of human SF295 cells incubated for 48 hrs by sulforhodamine B assay. Type of experiment: functional. As to conditions: SF-295, 48 h.
Experiment [11] relates to SF-539. Nature of the experiment: Growth inhibition of human SF539 cells incubated for 48 hrs by sulforhodamine B assay. Type of experiment: functional. The settings on record: SF-539, 48 h.
Experiment [12] deals with SNB-75. Nature of the experiment: Growth inhibition of human SNB75 cells incubated for 48 hrs by sulforhodamine B assay. Format: functional. The settings on record: SNB-75, 48 h.
Experiment [13] has as its system SNB-78. Nature of the experiment: Growth inhibition of human SNB78 cells incubated for 48 hrs by sulforhodamine B assay. Format: functional. The settings on record: SNB-78, 48 h.
In experiment [14] the test system is HCC 2998. In words: Growth inhibition of human HCC2998 cells incubated for 48 hrs by sulforhodamine B assay. Type of experiment: functional. The settings on record: HCC 2998, 48 h.
The subject of experiment [15] is KM12. In words: Growth inhibition of human KM12 cells incubated for 48 hrs by sulforhodamine B assay. Format: functional. The settings on record: KM12, 48 h.
The subject of experiment [16] is HT-29. Nature of the experiment: Growth inhibition of human HT-29 cells incubated for 48 hrs by sulforhodamine B assay. Type of experiment: functional. As to conditions: HT-29, 48 h.
Experiment [17] concerns HCT-15. In words: Growth inhibition of human HCT15 cells incubated for 48 hrs by sulforhodamine B assay. Format: functional. The settings on record: HCT-15, 48 h.
Experiment [18] deals with HCT-116. In words: Growth inhibition of human HCT116 cells incubated for 48 hrs by sulforhodamine B assay. Format: functional. As to conditions: HCT-116, 48 h.
For experiment [19], the system named is NCI-H23. Nature of the experiment: Growth inhibition of human NCI-H23 cells incubated for 48 hrs by sulforhodamine B assay. The settings on record: NCI-H23, 48 h. Type of experiment: functional.
The test system of experiment [20] is NCI-H226. In words: Growth inhibition of human NCI-H226 cells incubated for 48 hrs by sulforhodamine B assay. Format: functional. The settings on record: NCI-H226, 48 h.
The test system of experiment [21] is NCI-H522. In words: Growth inhibition of human NCI-H522 cells incubated for 48 hrs by sulforhodamine B assay. Format: functional. The settings on record: NCI-H522, 48 h.
The subject of experiment [22] is NCI-H460. Nature of the experiment: Growth inhibition of human NCI-H460 cells incubated for 48 hrs by sulforhodamine B assay. Format: functional. The settings on record: NCI-H460, 48 h.
The subject of experiment [23] is A549. Nature of the experiment: Growth inhibition of human A549 cells incubated for 48 hrs by sulforhodamine B assay. The settings on record: A549, 48 h. Format: functional.
In experiment [24] the test system is DMS-273. Nature of the experiment: Growth inhibition of human DMS273 cells incubated for 48 hrs by sulforhodamine B assay. As to conditions: DMS-273, 48 h. Format: functional.
The subject of experiment [25] is DMS-114. Nature of the experiment: Growth inhibition of human DMS114 cells incubated for 48 hrs by sulforhodamine B assay. Type of experiment: functional. As to conditions: DMS-114, 48 h.
The test system of experiment [26] is LOX IMVI. In words: Growth inhibition of human LOXIMVI cells incubated for 48 hrs by sulforhodamine B assay. Format: functional.
Experiment [27] relates to OVCAR-3. In words: Growth inhibition of human OVCAR3 cells incubated for 48 hrs by sulforhodamine B assay. As to conditions: OVCAR-3, 48 h. Type of experiment: functional.
In experiment [28] the test system is OVCAR-4. Nature of the experiment: Growth inhibition of human OVCAR4 cells incubated for 48 hrs by sulforhodamine B assay. Format: functional. As to conditions: OVCAR-4, 48 h.
Experiment [29] relates to OVCAR-5. Nature of the experiment: Growth inhibition of human OVCAR5 cells incubated for 48 hrs by sulforhodamine B assay. Type of experiment: functional. The settings on record: OVCAR-5, 48 h.
Experiment [30] concerns OVCAR-8. In words: Growth inhibition of human OVCAR8 cells incubated for 48 hrs by sulforhodamine B assay. Type of experiment: functional. As to conditions: OVCAR-8, 48 h.
Experiment [31] has as its system SK-OV-3. Nature of the experiment: Growth inhibition of human SKOV3 cells incubated for 48 hrs by sulforhodamine B assay. Format: functional. The settings on record: SK-OV-3, 48 h.
Experiment [32] has as its system RXF 631. Nature of the experiment: Growth inhibition of human RXF631L cells incubated for 48 hrs by sulforhodamine B assay. Type of experiment: functional. As to conditions: RXF 631, 48 h.
Experiment [33] concerns ACHN. Nature of the experiment: Growth inhibition of human ACHN cells incubated for 48 hrs by sulforhodamine B assay. Type of experiment: functional.
For experiment [34], the system named is St-4. Nature of the experiment: Growth inhibition of human St-4 cells incubated for 48 hrs by sulforhodamine B assay. Format: functional. As to conditions: St-4, 48 h.
For experiment [35], the system named is MKN-1. In words: Growth inhibition of human MKN1 cells incubated for 48 hrs by sulforhodamine B assay. Format: functional. As to conditions: MKN-1, 48 h.
Experiment [36] concerns MKN-7. In words: Growth inhibition of human MKN7 cells incubated for 48 hrs by sulforhodamine B assay. The settings on record: MKN-7, 48 h. Format: functional.
The test system of experiment [37] is MKN-28. In words: Growth inhibition of human MKN28 cells incubated for 48 hrs by sulforhodamine B assay. As to conditions: MKN-28, 48 h. Format: functional.
The test system of experiment [38] is MKN-45. Nature of the experiment: Growth inhibition of human MKN45 cells incubated for 48 hrs by sulforhodamine B assay. The settings on record: MKN-45, 48 h. Format: functional.
For experiment [39], the system named is MKN-74. In words: Growth inhibition of human MKN74 cells incubated for 48 hrs by sulforhodamine B assay. Type of experiment: functional. As to conditions: MKN-74, 48 h.
For experiment [40], the system named is DU-145. In words: Growth inhibition of human DU145 cells incubated for 48 hrs by sulforhodamine B assay. As to conditions: DU-145, 48 h. Format: functional.
Experiment [41] concerns PC-3. Nature of the experiment: Growth inhibition of human PC3 cells incubated for 48 hrs by sulforhodamine B assay. Format: functional. As to conditions: PC-3, 48 h.
The target in experiment [42] is T1, DNA topoisomerase 2-alpha. Nature of the experiment: Inhibition of recombinant human DNA topoisomerase-2alpha assessed as decrease in relaxation of supercoiled pBR322 DNA at 200 uM after 30 mins by ethidium bromide staining based agarose gel electrophoresis relative to control. In short, it runs like this:
as §1

T1 sequence (P11388 whole entry): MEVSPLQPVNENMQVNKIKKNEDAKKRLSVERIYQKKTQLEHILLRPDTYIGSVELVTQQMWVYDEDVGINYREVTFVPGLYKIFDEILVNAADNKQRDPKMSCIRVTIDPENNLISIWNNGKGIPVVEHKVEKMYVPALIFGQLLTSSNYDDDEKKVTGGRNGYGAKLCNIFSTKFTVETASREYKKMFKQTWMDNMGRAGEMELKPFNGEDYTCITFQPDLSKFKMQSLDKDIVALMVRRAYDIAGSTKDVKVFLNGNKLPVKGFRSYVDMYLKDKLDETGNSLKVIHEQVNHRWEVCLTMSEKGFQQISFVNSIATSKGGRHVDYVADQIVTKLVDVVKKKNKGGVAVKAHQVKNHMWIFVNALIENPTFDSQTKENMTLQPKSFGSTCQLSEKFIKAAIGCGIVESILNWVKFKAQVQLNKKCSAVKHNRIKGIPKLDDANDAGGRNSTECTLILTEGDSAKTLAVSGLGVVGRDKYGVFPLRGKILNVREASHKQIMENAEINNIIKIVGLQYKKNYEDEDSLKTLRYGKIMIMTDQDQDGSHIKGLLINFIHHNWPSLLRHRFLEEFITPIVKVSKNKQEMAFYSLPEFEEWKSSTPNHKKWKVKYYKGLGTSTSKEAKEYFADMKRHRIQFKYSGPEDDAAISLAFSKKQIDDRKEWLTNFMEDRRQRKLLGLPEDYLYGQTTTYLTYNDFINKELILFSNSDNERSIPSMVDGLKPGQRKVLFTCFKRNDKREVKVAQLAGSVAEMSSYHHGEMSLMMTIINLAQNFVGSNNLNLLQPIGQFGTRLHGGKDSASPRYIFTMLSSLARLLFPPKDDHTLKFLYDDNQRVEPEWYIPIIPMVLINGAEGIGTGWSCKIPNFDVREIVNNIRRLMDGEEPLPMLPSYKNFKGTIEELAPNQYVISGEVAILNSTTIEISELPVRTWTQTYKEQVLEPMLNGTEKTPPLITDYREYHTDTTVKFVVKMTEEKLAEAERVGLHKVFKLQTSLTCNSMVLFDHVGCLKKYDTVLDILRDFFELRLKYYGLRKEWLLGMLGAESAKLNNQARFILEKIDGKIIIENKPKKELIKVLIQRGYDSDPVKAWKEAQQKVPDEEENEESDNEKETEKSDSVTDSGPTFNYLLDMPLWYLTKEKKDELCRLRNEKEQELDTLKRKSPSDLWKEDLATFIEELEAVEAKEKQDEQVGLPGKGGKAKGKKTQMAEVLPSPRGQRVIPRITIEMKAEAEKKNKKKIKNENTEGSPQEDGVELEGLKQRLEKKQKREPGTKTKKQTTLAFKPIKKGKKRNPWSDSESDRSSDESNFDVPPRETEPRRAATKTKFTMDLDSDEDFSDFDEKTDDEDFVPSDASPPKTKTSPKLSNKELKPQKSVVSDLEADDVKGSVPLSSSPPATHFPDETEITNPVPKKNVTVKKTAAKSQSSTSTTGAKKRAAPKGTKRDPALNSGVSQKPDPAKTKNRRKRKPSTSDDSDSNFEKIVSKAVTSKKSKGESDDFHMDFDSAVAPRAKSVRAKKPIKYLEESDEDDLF

Regarding `COc1ccc(C[C@H]2CC(=O)O[C@@H]2CO)cc1OC`, in experiment [1], the inhibition result was “inactive”.

`COc1ccc(C2([C@H]3C[C@H](n4cc(C)c(=O)[nH]c4=O)O[C@@H]3CO)SCCCS2)cc1OC`: in experiment [2], the half-maximal inhibitory concentration (IC50) stood at 64.5 µM.

With `COc1ccc(C2([C@H]3C[C@@H](n4cc(C)c(=O)[nH]c4=O)O[C@@H]3CO[Si](C)(C)C(C)(C)C)SCCCS2)cc1OC`, the IC50 in [2] amounted to 18.5 µM. In addition, the GI50 in experiment [3] was 5.01 µM; in experiment [4] it was 3.31 µM; in experiment [5] it was 5.75 µM; in [6], 4.37 µM; in experiment [7], 11 µM; in [8], 7.41 µM. Moreover, the GI50 in experiment [9] is 12.9 µM; in [10], 8.32 µM; in experiment [11], 14.1 µM; in experiment [12], 17 µM; in experiment [13], 12.9 µM; in [14], 12.9 µM. Also, the GI50 in [15] is 11 µM; in experiment [16] it was 6.17 µM; in experiment [17], 9.12 µM; in experiment [18] it was 5.75 µM; in experiment [19] it was 11 µM; in [20] it was 3.39 µM. Further, the GI50 in experiment [21] is 5.62 µM; in [22], 5.62 µM; in experiment [23], 5.37 µM; in experiment [24], 4.57 µM; in experiment [25], 5.62 µM; in experiment [26] it was 8.13 µM. Further, the GI50 in experiment [27] was 11 µM; in experiment [28] it was 4.9 µM; in [29] it was 12.9 µM; in experiment [30] it was 8.32 µM; in [31], 17 µM; in experiment [32] it was 17 µM. Also, the concentration for 50% growth inhibition (GI50) in experiment [33] was 6.76 µM; in experiment [34], 12 µM; in experiment [35] it was 5.01 µM; in experiment [36], 3.02 µM; in experiment [37], 4.9 µM; in experiment [38], 8.32 µM. Besides, the GI50 in experiment [39] is 4.27 µM; in [40] it was 12 µM; in experiment [41], 3.63 µM.

Consider `Cc1cn([C@H]2C[C@H](Cc3ccc(O)c(O)c3)[C@@H](CO[Si](C)(C)C(C)(C)C)O2)c(=O)[nH]c1=O`, for which, in [2], the IC50 was 35.2 µM.

As for `COc1ccc(C[C@H]2CC(=O)O[C@@H]2CO[Si](C)(C)C(C)(C)C)cc1OC`, the 50% inhibitory concentration (IC50) in experiment [2] is 137 µM.

For the molecule `COc1ccc(C2([C@H]3CC(=O)O[C@@H]3CO[Si](C)(C)C(C)(C)C)SCCCS2)cc1OC`, in experiment [2], the IC50 came to 55.7 µM.

In the case of `COc1ccc(C[C@H]2C[C@@H](n3cc(C)c(=O)[nH]c3=O)O[C@@H]2CO)cc1OC`, the inhibition entry in experiment [1] is “inactive”.

Consider `COc1ccc(C[C@H]2C[C@H](n3cc(C)c(=O)[nH]c3=O)O[C@@H]2CO)cc1OC`, for which the concentration for half-maximal inhibition (IC50) in [2] was above 200 µM. For the same molecule, the inhibition in experiment [1] was determined as 23.7%. Moreover, in [42], the inhibition entry is “inactive”.
